From ChEMBL document CHEMBL3407444, “Novel 2,4-disubstituted pyrimidines as potent, selective, and cell-permeable inhibitors of neuronal nitric oxide synthase” (J Med Chem, 2015)

Experiments:
[1] = Inhibition of calmodulin-dependent bovine neuronal NOS using [3H]-arginine as substrate assessed as citrulline formation after 30 mins; parameters: species or system Bos taurus
[2] = target: Nitric oxide synthase 1 (Rattus norvegicus, UniProt P29476); test: Binding affinity to recombinant rat neuronal NOS overexpressed in Escherichia coli assessed as production of nitric oxide from L-arginine measured for 5 mins by oxyhemoglobin NO capture assay
[3] = target: T1, Nitric oxide synthase 3 (Bos taurus, UniProt P29473); test: Binding affinity to recombinant bovine endothelial NOS overexpressed in Escherichia coli assessed as production of nitric oxide from L-arginine measured for 5 mins by oxyhemoglobin NO capture assay
T1 sequence (P29473 whole entry): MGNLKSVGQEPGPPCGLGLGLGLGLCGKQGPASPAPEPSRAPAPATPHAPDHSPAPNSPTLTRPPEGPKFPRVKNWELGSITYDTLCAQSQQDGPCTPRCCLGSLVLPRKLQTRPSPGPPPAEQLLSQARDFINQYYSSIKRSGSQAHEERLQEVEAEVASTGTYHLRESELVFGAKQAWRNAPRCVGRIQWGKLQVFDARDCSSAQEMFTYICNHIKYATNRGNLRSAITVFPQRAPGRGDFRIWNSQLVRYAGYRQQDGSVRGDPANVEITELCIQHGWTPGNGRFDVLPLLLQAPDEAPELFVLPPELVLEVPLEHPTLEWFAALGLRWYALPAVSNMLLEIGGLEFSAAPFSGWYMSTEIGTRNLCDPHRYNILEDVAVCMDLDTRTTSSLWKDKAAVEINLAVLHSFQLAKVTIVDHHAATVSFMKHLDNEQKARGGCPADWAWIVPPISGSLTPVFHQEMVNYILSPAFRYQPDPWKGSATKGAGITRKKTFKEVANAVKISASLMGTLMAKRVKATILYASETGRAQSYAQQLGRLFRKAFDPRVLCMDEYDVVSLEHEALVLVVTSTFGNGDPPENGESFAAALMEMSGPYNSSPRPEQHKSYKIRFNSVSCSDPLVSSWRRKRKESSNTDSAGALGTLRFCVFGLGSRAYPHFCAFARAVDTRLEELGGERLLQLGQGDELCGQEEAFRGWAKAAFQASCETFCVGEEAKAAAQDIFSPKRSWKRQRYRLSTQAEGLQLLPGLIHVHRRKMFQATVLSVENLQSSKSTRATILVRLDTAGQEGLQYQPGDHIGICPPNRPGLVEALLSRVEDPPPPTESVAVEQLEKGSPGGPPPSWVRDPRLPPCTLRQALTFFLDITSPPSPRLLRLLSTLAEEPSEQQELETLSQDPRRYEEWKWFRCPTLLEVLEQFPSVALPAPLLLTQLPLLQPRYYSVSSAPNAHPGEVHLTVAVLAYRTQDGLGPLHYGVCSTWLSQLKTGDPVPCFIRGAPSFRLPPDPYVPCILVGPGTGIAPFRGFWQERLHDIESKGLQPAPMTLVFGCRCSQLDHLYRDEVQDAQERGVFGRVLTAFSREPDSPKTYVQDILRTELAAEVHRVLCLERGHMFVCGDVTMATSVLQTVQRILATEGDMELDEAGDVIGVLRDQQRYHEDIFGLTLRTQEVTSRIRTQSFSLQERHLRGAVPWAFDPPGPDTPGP
Outline: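 Purified recombinant bovine eNOS (E. coli-expressed) at 37 °C in 100 mM HEPES, 10% glycerol, pH 7.4, with 10 μM L-arginine and tetrahydrobiopterin, 100 μM NADPH, 0.83 mM CaCl2, ~320 units/mL calmodulin, and 3 μM human oxyhemoglobin. Methemoglobin formation read at 401 nm every 22 s for 5 min. Nine inhibitor concentrations (500 μM–50 nM), at least duplicate.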

[4] = target: T2, Nitric oxide synthase, inducible (Mus musculus, UniProt P29477); test: Binding affinity to recombinant mouse macrophage inducible NOS overexpressed in Escherichia coli assessed as production of nitric oxide from L-arginine measured for 5 mins by oxyhemoglobin NO capture assay
T2 sequence (P29477 whole entry): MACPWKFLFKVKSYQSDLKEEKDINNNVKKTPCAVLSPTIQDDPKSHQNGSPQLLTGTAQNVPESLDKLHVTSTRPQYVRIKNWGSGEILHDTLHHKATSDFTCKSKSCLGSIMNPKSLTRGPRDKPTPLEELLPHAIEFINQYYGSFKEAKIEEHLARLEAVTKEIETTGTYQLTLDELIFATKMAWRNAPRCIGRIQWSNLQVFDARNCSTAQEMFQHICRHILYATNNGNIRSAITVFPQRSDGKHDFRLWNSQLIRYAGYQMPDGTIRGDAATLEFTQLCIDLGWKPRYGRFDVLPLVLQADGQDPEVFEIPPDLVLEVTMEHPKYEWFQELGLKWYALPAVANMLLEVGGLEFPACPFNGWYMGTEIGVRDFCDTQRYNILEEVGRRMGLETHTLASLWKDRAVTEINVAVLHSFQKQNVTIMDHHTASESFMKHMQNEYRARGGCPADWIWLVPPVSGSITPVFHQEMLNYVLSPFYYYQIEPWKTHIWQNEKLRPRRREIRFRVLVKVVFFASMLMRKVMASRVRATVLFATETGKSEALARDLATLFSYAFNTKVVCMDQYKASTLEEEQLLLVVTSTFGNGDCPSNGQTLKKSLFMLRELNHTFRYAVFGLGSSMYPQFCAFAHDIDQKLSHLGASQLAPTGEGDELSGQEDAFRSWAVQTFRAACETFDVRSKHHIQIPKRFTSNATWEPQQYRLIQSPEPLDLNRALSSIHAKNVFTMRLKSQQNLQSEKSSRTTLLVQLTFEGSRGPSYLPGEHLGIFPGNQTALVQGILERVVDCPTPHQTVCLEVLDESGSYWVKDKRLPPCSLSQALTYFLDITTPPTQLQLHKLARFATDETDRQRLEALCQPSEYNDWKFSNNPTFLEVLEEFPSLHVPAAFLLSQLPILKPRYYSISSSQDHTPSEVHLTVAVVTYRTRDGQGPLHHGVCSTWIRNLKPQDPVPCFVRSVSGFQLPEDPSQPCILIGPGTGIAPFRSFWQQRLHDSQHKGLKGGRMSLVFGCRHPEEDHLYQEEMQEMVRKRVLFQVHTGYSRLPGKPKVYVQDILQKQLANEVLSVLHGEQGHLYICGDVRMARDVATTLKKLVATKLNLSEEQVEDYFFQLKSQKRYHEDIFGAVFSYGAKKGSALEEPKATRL

[5] = target: Nitric oxide synthase 1 (Homo sapiens, UniProt P29475); test: Binding affinity to recombinant human neuronal NOS overexpressed in Escherichia coli assessed as production of nitric oxide from L-arginine measured for 5 mins by oxyhemoglobin NO capture assay
[6] = Selectivity ratio of Ki for recombinant bovine endothelial NOS to Ki for recombinant rat neuronal NOS
[7] = Selectivity ratio of Ki for recombinant mouse macrophage inducible NOS to Ki for recombinant rat neuronal NOS
[8] = Selectivity ratio of Ki for recombinant human neuronal NOS to Ki for recombinant rat neuronal NOS
[9] = target: T3, Alpha-2C adrenergic receptor (Homo sapiens, UniProt P18825); test: Binding affinity to human adrenergic alpha-2C receptor after 90 mins by radioligand displacement assay
T3 sequence (P18825 whole entry): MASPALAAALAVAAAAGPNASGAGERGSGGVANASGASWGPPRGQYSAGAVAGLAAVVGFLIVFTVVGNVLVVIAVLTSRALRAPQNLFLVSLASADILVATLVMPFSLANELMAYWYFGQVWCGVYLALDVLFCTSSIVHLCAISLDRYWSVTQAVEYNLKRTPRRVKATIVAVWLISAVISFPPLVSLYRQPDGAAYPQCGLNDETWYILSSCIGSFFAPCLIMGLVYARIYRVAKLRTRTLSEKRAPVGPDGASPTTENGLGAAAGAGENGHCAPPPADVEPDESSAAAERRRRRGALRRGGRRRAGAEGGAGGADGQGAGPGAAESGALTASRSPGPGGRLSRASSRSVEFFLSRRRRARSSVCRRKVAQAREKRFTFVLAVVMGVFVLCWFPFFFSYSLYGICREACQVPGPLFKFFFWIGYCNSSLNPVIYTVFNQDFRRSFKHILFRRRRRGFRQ

[10] = target: T4, Sigma non-opioid intracellular receptor 1 (Homo sapiens, UniProt Q99720); test: Binding affinity to human sigma-1 receptor after 90 mins by radioligand displacement assay
[11] = target: CYP2C19 (Homo sapiens, UniProt P33261); test: Inhibition of human liver microsomal CYP2C19 using S-mephenytoin as substrate at 10 uM preincubated for 5 mins followed by NADPH addition measured after 20 mins by LC-MS/MS analysis; type: ADME; details: liver microsomes, probe S-mephenytoin
Outline: (§1)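 Human liver microsomes in Kphos buffer, test compound at 10 μM (DMSO). Probe substrate added and preincubated 5 min at 37 °C, then started with NADPH. Incubation times: CYP3A4 (midazolam) 5 min, CYP2D6 (bufuralol) 10 min, CYP2C19 (S-mephenytoin) 20 min. Stopped with cold acetonitrile containing internal standard. Metabolites measured by LC-MS/MS; % inhibition from peak-area ratios relative to DMSO control.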

[12] = target: CYP2D6 (Homo sapiens, UniProt P10635); test: Inhibition of human liver microsomal CYP2D6 using bufuralol as substrate at 10 uM preincubated for 5 mins followed by NADPH addition measured after 10 mins by LC-MS/MS analysis; type: ADME; details: liver microsomes, probe bufuralol; outline: as §1
[13] = target: CYP3A4 (Homo sapiens, UniProt P08684); test: Inhibition of human liver microsomal CYP3A4 using midazolam as substrate at 10 uM preincubated for 5 mins followed by NADPH addition measured after 5 mins by LC-MS/MS analysis; type: ADME; details: liver microsomes, probe midazolam; outline: as §1
[14] = Permeability across apical to basolateral side in human Caco2 cells assessed as drug recovery at 10 uM after 2 hrs by LC/MS/MS analysis; type: ADME, cell-based; details: caco-2, 2 h
Outline: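 Caco-2 monolayers grown 3 weeks, integrity checked by Lucifer yellow transport. Compound 10 μM for 2 h added apically; apical buffer HBSS/10 mM HEPES with glucose, pH 6.5, basolateral transport buffer pH 7.4. Receiver side sampled and quantified by LC/MS/MS; recovery reported.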

[15] = target: 5-hydroxytryptamine receptor 2A (Homo sapiens) (UniProt P28223); test: Binding affinity to human 5-HT2A receptor at 10 uM after 90 mins by radioligand displacement assay relative to control
[16] = target: T5, Alpha-2C adrenergic receptor (Homo sapiens) (UniProt P18825); test: Binding affinity to human adrenergic alpha-2C receptor at 10 uM after 90 mins by radioligand displacement assay relative to control
T5 sequence (whole entry): T3 sequence (P18825 whole entry)

[17] = target: T4, Sigma non-opioid intracellular receptor 1; test: Binding affinity to human sigma-1 receptor at 10 uM after 90 mins by radioligand displacement assay relative to control
[18] = species: Homo sapiens; test: Binding affinity to human sigma-2 receptor at 10 uM after 90 mins by radioligand displacement assay relative to control
[19] = target: T6, 5-hydroxytryptamine receptor 1A (Homo sapiens) (UniProt P08908); details: 10 uM
T6 sequence (whole entry): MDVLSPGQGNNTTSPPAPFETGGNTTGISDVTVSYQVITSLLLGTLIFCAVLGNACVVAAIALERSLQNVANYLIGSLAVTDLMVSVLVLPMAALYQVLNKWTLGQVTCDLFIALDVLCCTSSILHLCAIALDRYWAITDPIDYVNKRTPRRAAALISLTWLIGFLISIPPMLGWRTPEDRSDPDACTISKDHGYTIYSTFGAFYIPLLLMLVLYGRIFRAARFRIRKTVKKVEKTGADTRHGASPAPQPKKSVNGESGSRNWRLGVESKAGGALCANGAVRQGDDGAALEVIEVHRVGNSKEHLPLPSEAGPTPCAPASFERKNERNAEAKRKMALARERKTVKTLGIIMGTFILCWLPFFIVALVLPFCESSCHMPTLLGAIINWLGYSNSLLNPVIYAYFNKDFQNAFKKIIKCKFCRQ

[20] = target: D(3) dopamine receptor (Homo sapiens) (UniProt P35462); details: 10 uM
Chain of D(3) dopamine receptor (Homo sapiens) (P35462 whole entry): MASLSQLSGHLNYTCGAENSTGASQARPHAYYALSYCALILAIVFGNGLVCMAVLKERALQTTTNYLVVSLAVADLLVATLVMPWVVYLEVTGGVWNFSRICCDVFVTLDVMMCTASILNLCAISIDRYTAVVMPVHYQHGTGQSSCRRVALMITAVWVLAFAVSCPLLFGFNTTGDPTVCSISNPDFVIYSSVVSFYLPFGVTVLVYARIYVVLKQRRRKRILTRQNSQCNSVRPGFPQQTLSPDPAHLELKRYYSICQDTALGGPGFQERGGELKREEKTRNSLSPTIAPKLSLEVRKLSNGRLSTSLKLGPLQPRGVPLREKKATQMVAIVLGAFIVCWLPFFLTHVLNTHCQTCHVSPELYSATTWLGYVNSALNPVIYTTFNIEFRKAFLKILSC

Chain of Nitric oxide synthase 1 (Homo sapiens, UniProt P29475) (P29475 whole entry): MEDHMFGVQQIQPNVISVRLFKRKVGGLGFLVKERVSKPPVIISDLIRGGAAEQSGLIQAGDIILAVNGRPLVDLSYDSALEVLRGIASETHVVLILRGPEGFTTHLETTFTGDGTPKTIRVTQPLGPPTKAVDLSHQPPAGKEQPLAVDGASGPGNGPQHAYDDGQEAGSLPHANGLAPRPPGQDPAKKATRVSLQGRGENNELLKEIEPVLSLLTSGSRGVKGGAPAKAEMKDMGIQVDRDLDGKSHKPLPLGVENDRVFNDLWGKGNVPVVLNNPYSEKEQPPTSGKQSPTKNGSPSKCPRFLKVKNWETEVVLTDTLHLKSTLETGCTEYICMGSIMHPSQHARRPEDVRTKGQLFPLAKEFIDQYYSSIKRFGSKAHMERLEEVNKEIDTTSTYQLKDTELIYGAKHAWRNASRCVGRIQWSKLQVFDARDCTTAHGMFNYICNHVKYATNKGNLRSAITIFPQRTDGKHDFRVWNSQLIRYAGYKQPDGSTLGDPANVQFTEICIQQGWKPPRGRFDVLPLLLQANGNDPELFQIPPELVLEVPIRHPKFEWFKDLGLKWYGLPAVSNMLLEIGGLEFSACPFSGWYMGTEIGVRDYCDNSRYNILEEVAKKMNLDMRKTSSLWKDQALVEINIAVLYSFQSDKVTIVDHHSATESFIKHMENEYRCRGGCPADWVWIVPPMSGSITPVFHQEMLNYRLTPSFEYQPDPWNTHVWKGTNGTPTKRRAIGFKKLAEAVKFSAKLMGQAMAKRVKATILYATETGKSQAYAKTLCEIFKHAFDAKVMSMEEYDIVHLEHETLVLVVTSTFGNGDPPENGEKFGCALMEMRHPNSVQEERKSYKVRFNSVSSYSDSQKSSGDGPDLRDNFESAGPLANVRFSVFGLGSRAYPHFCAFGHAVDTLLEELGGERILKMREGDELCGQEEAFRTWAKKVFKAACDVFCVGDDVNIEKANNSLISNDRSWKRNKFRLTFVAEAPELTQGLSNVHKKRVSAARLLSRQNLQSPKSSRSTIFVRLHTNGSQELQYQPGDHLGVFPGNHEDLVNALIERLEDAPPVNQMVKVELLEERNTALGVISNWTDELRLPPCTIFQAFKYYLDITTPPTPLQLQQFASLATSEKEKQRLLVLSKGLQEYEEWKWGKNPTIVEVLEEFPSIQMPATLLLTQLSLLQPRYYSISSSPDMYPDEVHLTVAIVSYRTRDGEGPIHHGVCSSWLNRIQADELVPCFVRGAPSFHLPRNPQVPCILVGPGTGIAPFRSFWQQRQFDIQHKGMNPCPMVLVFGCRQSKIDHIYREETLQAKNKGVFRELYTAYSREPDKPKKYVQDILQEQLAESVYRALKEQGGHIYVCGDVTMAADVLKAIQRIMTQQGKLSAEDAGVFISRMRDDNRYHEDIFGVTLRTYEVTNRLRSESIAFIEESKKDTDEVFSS
Chain of Nitric oxide synthase 1 (Rattus norvegicus, UniProt P29476) (P29476 whole entry): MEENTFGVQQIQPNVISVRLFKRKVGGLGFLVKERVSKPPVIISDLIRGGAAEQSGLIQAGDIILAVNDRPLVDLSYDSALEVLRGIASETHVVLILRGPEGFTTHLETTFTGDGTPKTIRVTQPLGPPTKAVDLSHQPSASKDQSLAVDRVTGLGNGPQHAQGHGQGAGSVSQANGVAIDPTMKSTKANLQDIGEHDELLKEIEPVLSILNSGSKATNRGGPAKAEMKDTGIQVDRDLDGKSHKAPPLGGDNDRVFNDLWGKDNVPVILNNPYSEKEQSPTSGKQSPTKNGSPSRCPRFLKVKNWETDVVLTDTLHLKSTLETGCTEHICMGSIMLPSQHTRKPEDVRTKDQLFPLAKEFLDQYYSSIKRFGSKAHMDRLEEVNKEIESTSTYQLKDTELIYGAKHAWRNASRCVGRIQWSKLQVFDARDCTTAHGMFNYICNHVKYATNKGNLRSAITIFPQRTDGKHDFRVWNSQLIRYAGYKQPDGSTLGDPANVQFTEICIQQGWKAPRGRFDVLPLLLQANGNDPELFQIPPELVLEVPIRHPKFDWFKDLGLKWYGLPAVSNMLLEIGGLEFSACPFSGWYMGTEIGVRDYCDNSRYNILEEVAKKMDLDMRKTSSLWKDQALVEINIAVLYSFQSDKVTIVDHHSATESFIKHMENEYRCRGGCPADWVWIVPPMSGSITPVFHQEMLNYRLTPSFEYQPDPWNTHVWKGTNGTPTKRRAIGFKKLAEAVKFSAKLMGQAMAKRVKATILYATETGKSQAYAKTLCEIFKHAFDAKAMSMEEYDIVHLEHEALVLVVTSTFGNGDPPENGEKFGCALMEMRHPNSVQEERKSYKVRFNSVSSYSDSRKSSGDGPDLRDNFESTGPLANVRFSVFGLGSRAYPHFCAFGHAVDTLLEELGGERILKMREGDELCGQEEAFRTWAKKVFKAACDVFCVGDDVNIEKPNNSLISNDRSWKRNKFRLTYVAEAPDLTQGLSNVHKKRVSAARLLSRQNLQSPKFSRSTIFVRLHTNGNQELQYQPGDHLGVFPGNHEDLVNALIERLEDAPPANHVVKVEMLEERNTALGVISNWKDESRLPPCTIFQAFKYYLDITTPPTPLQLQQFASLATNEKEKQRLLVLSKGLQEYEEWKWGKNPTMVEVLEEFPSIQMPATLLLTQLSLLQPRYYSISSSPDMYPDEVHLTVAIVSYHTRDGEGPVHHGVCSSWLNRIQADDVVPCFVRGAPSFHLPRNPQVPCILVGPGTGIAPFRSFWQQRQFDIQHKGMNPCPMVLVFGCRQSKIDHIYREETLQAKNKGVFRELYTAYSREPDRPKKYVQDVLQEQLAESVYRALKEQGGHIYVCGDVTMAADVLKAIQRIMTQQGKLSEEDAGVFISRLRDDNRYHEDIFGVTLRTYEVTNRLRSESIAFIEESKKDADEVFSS
T4 sequence (Q99720 whole entry): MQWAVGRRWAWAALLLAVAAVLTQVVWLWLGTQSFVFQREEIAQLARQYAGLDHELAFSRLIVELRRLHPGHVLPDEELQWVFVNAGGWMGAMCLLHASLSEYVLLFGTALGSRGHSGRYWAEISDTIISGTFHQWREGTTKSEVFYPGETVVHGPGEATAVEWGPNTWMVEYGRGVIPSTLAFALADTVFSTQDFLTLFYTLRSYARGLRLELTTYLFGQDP
Chain of 5-hydroxytryptamine receptor 2A (Homo sapiens) (P28223 whole entry): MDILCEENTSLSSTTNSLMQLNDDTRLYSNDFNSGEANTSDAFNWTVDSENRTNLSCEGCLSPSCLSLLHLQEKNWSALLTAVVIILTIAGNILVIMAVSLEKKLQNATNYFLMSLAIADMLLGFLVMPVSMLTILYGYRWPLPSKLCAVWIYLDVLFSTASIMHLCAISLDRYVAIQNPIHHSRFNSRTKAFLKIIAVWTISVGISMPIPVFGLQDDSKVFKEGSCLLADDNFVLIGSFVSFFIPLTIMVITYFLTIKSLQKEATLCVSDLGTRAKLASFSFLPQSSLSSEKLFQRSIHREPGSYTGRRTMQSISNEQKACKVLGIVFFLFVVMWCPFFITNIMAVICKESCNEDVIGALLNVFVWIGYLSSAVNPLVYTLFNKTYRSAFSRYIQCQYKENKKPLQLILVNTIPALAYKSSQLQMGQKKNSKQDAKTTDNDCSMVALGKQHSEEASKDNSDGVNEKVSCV
Chain of CYP3A4 (P08684 whole entry): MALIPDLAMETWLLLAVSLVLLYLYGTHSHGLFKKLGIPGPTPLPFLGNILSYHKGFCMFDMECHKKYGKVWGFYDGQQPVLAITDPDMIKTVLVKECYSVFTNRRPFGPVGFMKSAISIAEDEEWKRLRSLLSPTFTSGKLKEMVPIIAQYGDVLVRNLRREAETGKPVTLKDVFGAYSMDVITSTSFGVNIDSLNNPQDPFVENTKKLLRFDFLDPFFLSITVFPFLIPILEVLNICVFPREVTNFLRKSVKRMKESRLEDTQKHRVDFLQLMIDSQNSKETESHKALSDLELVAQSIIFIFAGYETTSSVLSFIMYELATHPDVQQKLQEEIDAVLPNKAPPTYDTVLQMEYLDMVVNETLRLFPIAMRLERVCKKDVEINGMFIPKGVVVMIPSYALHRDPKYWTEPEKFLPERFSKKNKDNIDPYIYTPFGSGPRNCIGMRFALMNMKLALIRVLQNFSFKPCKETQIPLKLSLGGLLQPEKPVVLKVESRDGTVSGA
Chain of CYP2C19 (P33261 whole entry): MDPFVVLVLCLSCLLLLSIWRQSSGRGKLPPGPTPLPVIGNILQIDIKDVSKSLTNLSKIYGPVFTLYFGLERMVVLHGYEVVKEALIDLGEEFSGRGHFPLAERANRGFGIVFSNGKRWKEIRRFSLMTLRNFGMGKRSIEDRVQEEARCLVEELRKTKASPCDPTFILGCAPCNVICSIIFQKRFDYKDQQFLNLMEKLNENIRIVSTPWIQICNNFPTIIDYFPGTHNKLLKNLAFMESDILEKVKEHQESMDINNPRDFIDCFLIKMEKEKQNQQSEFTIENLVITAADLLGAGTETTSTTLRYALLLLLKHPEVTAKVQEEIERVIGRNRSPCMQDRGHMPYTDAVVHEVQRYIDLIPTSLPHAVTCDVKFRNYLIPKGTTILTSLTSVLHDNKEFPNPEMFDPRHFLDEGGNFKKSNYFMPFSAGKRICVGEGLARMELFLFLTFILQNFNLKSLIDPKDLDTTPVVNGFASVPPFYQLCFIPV

c1ccc(-n2ccnc2)cc1
IC50 [1]: 25000 nM

Fc1cccc(C[C@H]2C[C@@H]2NCCc2ccnc(-n3ccnc3)n2)c1
Ki [2]: 150 nM | Ki [3]: 40000 nM | Ki [4]: 3000 nM | Ki [5]: 873 nM

c1c[nH]cn1 [IMIDAZOLE]
IC50 [1]: 200000 nM

Clc1cccc(CCCNCCc2ccnc(-n3ccnc3)n2)c1
Ki [4]: 910 nM | Ratio Ki [6]: 253 | Ratio Ki [7]: 28 | Ratio Ki [8]: 3.9

Fc1cccc(CCCNCc2ccnc(-n3ccnc3)n2)c1
Ratio Ki [6]: 33 | Ratio Ki [7]: 4

Fc1cccc(C2CC2CNCCc2ccnc(-n3ccnc3)n2)c1 (stereo not given)
Ratio Ki [6]: 71 | Ratio Ki [7]: 34 | Ratio Ki [8]: 6.4

Cl.Fc1cccc(CCCNCCc2ccnc(-n3ccnc3)n2)c1
Ki [9]: 200 nM | Ki [10]: 200 nM | inhibition at 20 min, 10 µM [11]: > 70% | inhibition at 10 min, 10 µM [12]: > 70% | inhibition at 5 min, 10 µM [13]: > 70% | Drug recovery [14]: 73% | inhibition [15]: 88% | inhibition [16]: 95% | inhibition [17]: 94% | inhibition [18]: 88% | inhibition [19]: 83% | inhibition [20]: 87%

Fc1cccc(CCCNCCc2ccnc(-n3cncn3)n2)c1
Ki [2]: 27000 nM

Cc1cncn1-c1nccc(CCNCCCc2cccc(F)c2)n1
Ki [2]: 60 nM | Ki [3]: 15400 nM | Ki [4]: 24000 nM | Ki [5]: 303 nM

Fc1cccc(C[C@@H]2C[C@H]2NCCc2ccnc(-n3ccnc3)n2)c1
Ki [2]: 18 nM | Ki [3]: 10300 nM | Ki [4]: 2140 nM | Ki [5]: 137 nM

Fc1cccc(CCNCCNc2ccnc(-n3ccnc3)n2)c1
Ratio Ki [6]: 109 | Ratio Ki [7]: 17

Cc1nccn1-c1nccc(CCNCCCc2cccc(F)c2)n1
Ki [2]: 11500 nM

Cc1cn(-c2nccc(CCNCCCc3cccc(F)c3)n2)cn1
Ki [2]: 81000 nM
